ChEMBL document CHEMBL1140765, “Synthesis and biological evaluation of 2-trifluoromethyl/sulfonamido-5,6-diaryl substituted imidazo[2,1-b]-1,3,4-thiadiazoles: a novel class of cyclooxygenase-2 inhibitors” (Bioorg Med Chem, 2008)

Columns and labels:
Rattus norvegicus [1] = experiment: Antiinflammatory activity in Albino rat assessed as reduction of carrageenan-induced paw edema volume at 10 mg/kg, po after 2 hrs; type: functional; parameters: scale not given: the % may be the effect or the level left
Method in brief: (§1)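 Male albino rats, six per group, were dosed orally. One hour later they received a subplantar injection of 0.05 mL of 1% carrageenan in 0.9% sterile solution into the left hind paw. Paw volume was read by digital plethysmometer at 0, 2 and 4 h. Percent reduction was calculated as (1 − treated/vehicle control edema volume) × 100, and values are given as mean ± SE.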

Rattus norvegicus [2] = experiment: Antiinflammatory activity in Albino rat assessed as reduction of carrageenan-induced paw edema volume at 10 mg/kg, po after 4 hrs; type: functional; parameters: scale not given: the % may be the effect or the level left; method in brief: as §1
[3] = biological target: T1, Prostaglandin G/H synthase 1 (Ovis aries) (UniProt P05979); experiment: Inhibition of ovine COX1 at 10 uM
T1 sequence (whole entry): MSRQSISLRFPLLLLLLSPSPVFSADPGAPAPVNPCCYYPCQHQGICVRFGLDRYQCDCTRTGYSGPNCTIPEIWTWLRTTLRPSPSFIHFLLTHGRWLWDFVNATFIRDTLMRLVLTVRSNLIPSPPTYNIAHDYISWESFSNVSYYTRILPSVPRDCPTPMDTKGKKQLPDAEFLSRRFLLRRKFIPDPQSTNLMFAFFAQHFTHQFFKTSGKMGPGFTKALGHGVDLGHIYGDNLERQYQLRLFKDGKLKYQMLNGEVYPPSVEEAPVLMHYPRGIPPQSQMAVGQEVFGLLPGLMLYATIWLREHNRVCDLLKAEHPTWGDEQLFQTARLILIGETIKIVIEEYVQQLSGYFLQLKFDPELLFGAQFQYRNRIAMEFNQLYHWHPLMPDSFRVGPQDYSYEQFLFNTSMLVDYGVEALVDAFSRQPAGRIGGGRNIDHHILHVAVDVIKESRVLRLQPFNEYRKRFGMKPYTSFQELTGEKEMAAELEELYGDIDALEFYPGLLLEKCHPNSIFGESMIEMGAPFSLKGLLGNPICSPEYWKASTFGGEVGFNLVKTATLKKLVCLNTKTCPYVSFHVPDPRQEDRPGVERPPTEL
Method in brief: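 Ovine COX-1 activity was measured with a colorimetric inhibitor assay kit that reads the enzyme's peroxidase component. Oxidized TMPD was monitored at 590 nm during reduction of PGG2 to PGH2. Runs were done in duplicate.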

[4] = biological target: T2, Prostaglandin G/H synthase 1 (Ovis aries, UniProt P05979); experiment: Inhibition of ovine COX1
T2 sequence (P05979 whole entry): T1 sequence (whole entry)
Method in brief: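 Ovine enzyme, colorimetric kit assay read through the peroxidase component: oxidised TMPD appearing during PGG2 to PGH2 reduction monitored at 590 nm; values reported as IC50 in µM, duplicate experiments.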

Row | Compound | Activity (Rattus norvegicus [1]) | Activity (Rattus norvegicus [2]) | inhibition [3] | IC50 [4]
1 | Cc1ccc(-c2cc(C(F)(F)F)nn2-c2ccc(S(N)(=O)=O)cc2)cc1 [CELECOXIB] | 48.31% | 64.83% | – | –
2 | COc1ccc(-c2nc3sc(C(F)(F)F)nn3c2-c2ccc(OC)cc2)cc1 | 38.03% | 48.78% | 15.5% | –
3 | CSc1ccc(-c2nc3sc(C(F)(F)F)nn3c2-c2ccccc2)cc1 | 37.64% | 54.16% | 14.2% | –
4 | COc1ccc(-c2c(-c3ccc(S(C)(=O)=O)cc3)nc3sc(S(N)(=O)=O)nn23)cc1 | 54.28% | 61.29% | 13.3% | > 50 µM
5 | CS(=O)(=O)c1ccc(-c2nc3sc(C(F)(F)F)nn3c2-c2ccccc2)cc1 | 46.73% | 70.09% | 8.6% | > 50 µM
6 | COc1ccc(-c2c(-c3ccc(F)cc3)nc3sc(S(N)(=O)=O)nn23)cc1 | 43.49% | 51.72% | 12.9% | –
7 | COc1ccc(-c2c(-c3ccccc3)nc3sc(C(F)(F)F)nn23)cc1 | 29.62% | 42.32% | 30.6% | –
8 | COc1ccc(-c2c(-c3ccc(SC)cc3)nc3sc(C(F)(F)F)nn23)cc1 | 42.38% | 66.16% | 10.5% | –
9 | COc1ccc(-c2nc3sc(S(N)(=O)=O)nn3c2-c2ccc(OC)cc2)cc1 | 24.68% | 37.05% | 28.1% | –
